Reference: ChEMBL document CHEMBL5321212, “Design, synthesis, and evaluation of substituted alkylindoles that activate G protein-coupled receptors distinct from the cannabinoid CB1 and CB2 receptors” (Eur J Med Chem, 2023)
Calls of active or inactive are those of the source. The calls are words filed in the database; no cut-off is given here.

Tests used:
Cell membrane [1] = assay: Displacement of [3H]-WIN55212-2 from HEK293 cell membrane lacking CB1R and CB2R assessed as inhibition constant for higher affinity site; format: subcellular; conditions: Homo sapiens
Method in brief: (§1)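 HEK293 membranes (P2 fractions from independent cultures) incubated with [³H]WIN55212-2 plus increasing concentrations of competitor; specific binding determined by filtration. Ki derived from competition curves, fitted as one or two sites (high and low affinity) where curves were biphasic. n = 3–8 independent membrane preparations, each run in triplicate.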

Cell membrane [2] = assay: Displacement of [3H]-WIN55212-2 from HEK293 cell membrane lacking CB1R and CB2R assessed as inhibition constant for lower affinity site; format: subcellular; conditions: Homo sapiens; method in brief: as §1
[3] = Displacement of [3H]-WIN55212-2 from HEK293 cell membrane lacking CB1R and CB2R assessed as inhibition constant; format: cell membranes, Homo sapiens; method in brief: as §1
HEK293 [4] = assay: Induction of HA-tagged human CB2R internalization in HEK293 cells; format: functional, cell-based
Method in brief: (§2)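 HEK293 cells stably expressing HA-tagged human CB2R exposed to compound at 3 μM. Internalization measured and expressed as % of vehicle control. Antagonism tested with AM630 (1 μM). Positive control CP55940 (1 μM). Mean ± SEM of 3–5 independent experiments. One-way ANOVA with Bonferroni post-test.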

HEK293 [5] = assay: Induction of HA-tagged human CB1R internalization in HEK293 cells; format: functional, cell-based
Method in brief: as §2, with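 “CB1R” for “CB2R”, “[…]” for “AM630”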

Cell membrane [6] = assay: Displacement of [3H]-WIN55212-2 from HEK293 cell membrane lacking CB1R and CB2R at 1 uM; format: subcellular; conditions: Homo sapiens
[7] = (§3) Induction of [35S]GTPgammaS binding to HEK293 cell membrane lacking CB1R and CB2R by filtration assay; format: cell membranes, Homo sapiens
Method in brief: (§4)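 [³⁵S]GTPγS binding to HEK293 cell membranes stimulated by compound. Gi/o dependence tested by pretreating cultured cells with pertussis toxin (100 ng/ml, 20 h). Where stated, CB1R antagonist […] (1 μM) or CB2R antagonist SR144528 (1 μM) was present. Mean ± SEM of n = 3–4 experiments, each in triplicate.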

HEK293 [8] = assay: as §3; format: cell membranes; conditions: Homo sapiens; method in brief: as §4
HEK293 [9] = assay: Induction of [35S]GTPgammaS binding to HEK293 cell membrane lacking CB1R and CB2R in presence of SR144528 by filtration assay; format: cell membranes; conditions: Homo sapiens; method in brief: as §4
HEK293 [10] = assay: Induction of [35S]GTPgammaS binding to HEK293 cell membrane lacking CB1R and CB2R in presence of SR141716 by filtration assay; format: cell membranes; conditions: Homo sapiens; method in brief: as §4
Cell membrane [11] = assay: Displacement of [3H]-WIN55212-2 from HEK293 cell membrane lacking CB1R and CB2R in presence of GTPgammaS by filtration assay; format: subcellular; conditions: Homo sapiens
Method in brief: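 HEK293 membranes incubated with [³H]WIN55212-2 and test compound, with or without GTPγS (20 μM). Specific binding determined by filtration assay. Mean ± SEM of n = 3–4 experiments, each in triplicate.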

SMILES	KiH (Cell membrane [1]) [nM]	KiL (Cell membrane [2]) [µM]	Ki [3] [nM]	also measured
Cc1ccc(C(=O)c2c(C)n(C)c3ccccc23)c2ccccc12	0.8	2.6	–	–
Cc1ccc(C(=O)c2c(C)n(CC(F)(F)F)c3ccccc23)c2ccccc12	–	–	1.8	Activity (HEK293 [4]): Active; Activity (HEK293 [5]): inactive
CCn1c(C)c(C(=O)c2ccc(OC)cc2)c2ccccc21	–	–	–	Activity (Cell membrane [6]): inactive
CCn1cc(C(=O)c2ccc(C)c3ccccc23)c2ccccc21	–	–	102	–
CC1=C(CCN2CCOCC2)c2ccccc2/C1=C/c1cccc2ccccc12	–	–	466	–
Cc1c(C(=O)c2cccc3ccccc23)c2ccccc2n1C	2.1	1	–	–
COc1ccc2c(c1)c(C(=O)c1ccc(C)c3ccccc13)c(C)n2CCN1CCOCC1	–	–	–	Activity (Cell membrane [6]): inactive
COc1ccc2c(C(=O)c3ccc(C)c4ccccc34)c(C)n(CCN3CCOCC3)c2c1	–	–	113	EC50 [7]: 229 nM
CCCn1c(C)c(C(=O)c2ccc(C)c3ccccc23)c2ccccc21	–	–	95	–
Cc1ccc(C(=O)c2c(C)n(CCN3CCOCC3)c3cnccc23)c2ccccc12	5.8	2.1	–	–
Cc1ccc(C(=O)c2c(C)n(CCN3CCOCC3)c3cc(Cl)cc(Cl)c23)c2ccccc12	–	–	–	Activity (Cell membrane [6]): inactive
Cc1ccc(C(=O)c2c(C)n(CCN3CCOCC3)c3ccccc23)c2ccccc12	0.8	0.09	–	Activity (HEK293 [4]): Active; Activity (HEK293 [5]): Active
Cc1ccc(C(=O)c2c(C)n(CCN3CCOCC3)c3cc(Cl)ccc23)c2ccccc12	–	–	3.5	EC50 [7]: 3.5 nM
CC1=C(CCN2CCOCC2)c2ccccc2/C1=C\c1cccc2ccccc12	–	–	466	Activity (HEK293 [8]): Active
CCn1c(C)c(C(=O)c2ccc(C)c3ccccc23)c2ccccc21	1.5	0.085	–	Activity (HEK293 [9]): Active; Activity (HEK293 [10]): Active; EC50 [7]: 5 nM; Activity (HEK293 [4]): Active; Activity (Cell membrane [11]): Active; Activity (HEK293 [5]): inactive
Cc1c(C(=O)c2cccc3ccccc23)c2cccc3c2n1[C@@H](CN1CCOCC1)CO3	0.027	0.0072	–	–
Cc1c(C(=O)c2cccc3ccccc23)c2cccc3c2n1[C@H](CN1CCOCC1)CO3	–	–	–	Activity (Cell membrane [6]): inactive
Cc1ccc(C(=O)c2c(C)n(C3CC3)c3ccccc23)c2ccccc12	–	–	118	–
Cc1ccc(C(=O)c2c(C)n(CCN3CCOCC3)c3ccc(Cl)cc23)c2ccccc12	10	2.3	–	–
CCCn1cc(C(=O)c2ccc(C)c3ccccc23)c2ccccc21	–	–	319	–
Cc1ccc(C(=O)c2c3n(c4ccccc24)CCCC3)c2ccccc12	5.5	2.6	–	Activity (HEK293 [4]): Active; Activity (HEK293 [5]): Active
Cn1cc(C(=O)N2CCCc3ccccc32)c2ccccc21	–	–	–	Activity (Cell membrane [6]): inactive
Cc1ccc(C(=O)c2c(C)n(CCN3CCOCC3)c3ncccc23)c2ccccc12	0.4	0.382	–	EC50 [7]: 1.1 nM; Activity (HEK293 [4]): Active; Activity (HEK293 [5]): Active
C1=C(CCN2CCOCC2)c2ccccc2/C1=C\c1cccc2ccccc12	–	–	437	Activity (HEK293 [8]): Active
Cc1ccc(C(=O)c2c(C(F)(F)F)n(CCN3CCOCC3)c3ccccc23)c2ccccc12	–	–	972	–
C1=C(CCN2CCOCC2)c2ccccc2/C1=C/c1cccc2ccccc12	–	–	3400	–
